Assay results reported in ChEMBL document CHEMBL1131242, “6beta-Acetoxynortropane: a potent muscarinic agonist with apparent selectivity toward M2-receptors” (J Med Chem, 1998).
Positions count from the first letter of the chain named.

How the values were obtained:
[1] = molecular target: T1, Neuronal acetylcholine receptor; alpha4/beta2 (Rattus norvegicus) (UniProt P09483+P12390); test: (§1) The compound was evaluated for percentage inhibition of binding of [3H]- nicotine to Nicotinic acetylcholine receptor alpha4-beta2 in Rat Cerebral Cortical Membranes; assay type: protein-complex assay; set-up: concentration or dose not given beside the values; conditions: concentration not given here
Procedure, shortened: (§2)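 Rat cerebral cortex membranes with 0.2 nM [3H]nicotine in HEPES binding buffer pH 7.4 containing 200 µM diisopropyl fluorophosphate. Incubation was 120 min at 0–4 °C, in triplicate. Nonspecific binding used 1 µM nicotine. Samples were filtered through polyethylenimine-soaked GF/B filters and counted.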

[2] = molecular target: T1, Neuronal acetylcholine receptor; alpha4/beta2 (Rattus norvegicus); test: Inhibition of binding of [3H]nicotine to Nicotinic acetylcholine receptor alpha4-beta2 in rat cerebral cortical membranes at 100 uM concentration; assay type: cell membranes; conditions: Membrane
Procedure, shortened: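 [3H]nicotine (0.2 nM) binding to rat cortical membranes, with 200 µM diisopropyl fluorophosphate, 120 min at 0–4 °C, triplicate. Nonspecific binding with 1 µM nicotine. Percent inhibition at 100 µM test agent; mean ± SEM, n = 4.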

[3] = molecular target: T2, Muscarinic acetylcholine receptor M1 (Rattus norvegicus) (UniProt P08482); test: Percentage inhibition of binding of [3H]quinuclidinyl benzilate to muscarinic acetylcholine receptor M1 in rat cerebral cortical membranes; assay type: cell membranes; set-up: concentration or dose not given beside the values; conditions: Membrane, concentration not given here
T2 sequence (whole entry): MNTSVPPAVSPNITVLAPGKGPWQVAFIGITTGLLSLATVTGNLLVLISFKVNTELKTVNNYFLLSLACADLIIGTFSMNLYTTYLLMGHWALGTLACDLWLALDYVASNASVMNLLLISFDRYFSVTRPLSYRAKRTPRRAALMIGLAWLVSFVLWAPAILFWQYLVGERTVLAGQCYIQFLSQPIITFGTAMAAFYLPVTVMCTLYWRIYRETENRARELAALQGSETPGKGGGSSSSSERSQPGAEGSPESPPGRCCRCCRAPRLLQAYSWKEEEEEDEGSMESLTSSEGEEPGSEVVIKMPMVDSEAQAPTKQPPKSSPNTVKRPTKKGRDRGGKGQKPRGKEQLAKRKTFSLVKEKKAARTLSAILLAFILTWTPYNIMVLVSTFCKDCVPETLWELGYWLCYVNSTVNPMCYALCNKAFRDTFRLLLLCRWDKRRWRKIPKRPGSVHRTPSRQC
Procedure, shortened: (§3)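 Rat cerebral cortex membranes were homogenised in 50 mM Tris-HCl pH 7.4 and diluted in HEPES binding buffer. They were incubated with 0.2 nM [3H]quinuclidinyl benzilate in 20 mM HEPES pH 7.4 with 10 mM MgCl2 and 100 mM NaCl for 30 min at 37 °C, in triplicate. Nonspecific binding used 1 µM atropine. Filtration was followed by scintillation counting.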

[4] = molecular target: T3, Muscarinic acetylcholine receptor M1 (Homo sapiens) (UniProt P11229); test: Percentage inhibition of binding of [3H]quinuclidinyl benzilate to muscarinic receptors in membranes of CHO cells transfected with Muscarinic acetylcholine receptor M1; assay type: cell membranes; conditions: concentration not given here
T3 sequence (whole entry): T2 sequence (whole entry) with V5A, S254T, S309P, K320R, G337A, V413I
Procedure, shortened: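 Membranes from CHO cells expressing human M1–M4 receptors in 25 mM sodium phosphate pH 7.4 with 5 mM MgCl2, 30 min at 37 °C, triplicate. [3H]quinuclidinyl benzilate was 0.2 nM for M1 and M3 and 0.1 nM for M2 and M4. Nonspecific binding used 10 µM atropine for M1 and 1 µM for the others.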

[5] = molecular target: T4, Muscarinic acetylcholine receptor M3 (Homo sapiens, UniProt P20309); test: Percentage inhibition of binding of [3H]quinuclidinyl benzilate to muscarinic receptors in membranes of CHO cells transfected with Muscarinic acetylcholine receptor M3; assay type: cell membranes; conditions: concentration not given here
[6] = molecular target: T4, Muscarinic acetylcholine receptor M3; test: Inhibition of binding of [3H]quinuclidinyl benzilate to human Muscarinic acetylcholine receptor M3 in membranes of transfected CHO cells at 100 uM concentration; conditions: Membrane
[7] = molecular target: T5, Neuronal acetylcholine receptor; alpha4/beta2 (Rattus norvegicus, UniProt P09483+P12390); test: Inhibition of binding of [3H]nicotine to Nicotinic acetylcholine receptor alpha4-beta2 in rat cerebral cortical membranes; assay type: cell membranes, Membrane; procedure, shortened: as §2
[8] = molecular target: T5, Neuronal acetylcholine receptor; alpha4/beta2; test: as §1; assay type: protein-complex assay; procedure, shortened: as §2
[9] = molecular target: Muscarinic acetylcholine receptor M3 (Rattus norvegicus) (UniProt P08483); conditions: Membrane; 300 uM
[10] = molecular target: T6, Muscarinic acetylcholine receptor M1 (Rattus norvegicus, UniProt P08482); test: The compound was evaluated for inhibition of binding of [3H]quinuclidinyl benzilate to Muscarinic acetylcholine receptor M1 in Rat Cerebral Cortical Membranes; procedure, shortened: as §3
T6 sequence (P08482 whole entry): T2 sequence (whole entry)

[11] = molecular target: T4, Muscarinic acetylcholine receptor M3; test: Inhibition of binding of [3H]quinuclidinyl benzilate to muscarinic receptors in membranes of CHO cells transfected with […] Muscarinic acetylcholine receptor M3; assay type: cell membranes; conditions: concentration not given here
[12] = molecular target: T3, Muscarinic acetylcholine receptor M1 (Homo sapiens); test: Percentage inhibition of binding of [3H]quinuclidinyl benzilate to […] Muscarinic acetylcholine receptor M1 transfected in membranes of CHO cells; assay type: cell membranes; conditions: concentration not given here
[13] = molecular target: T6, Muscarinic acetylcholine receptor M1; test: Inhibition of binding of [3H]quinuclidinyl benzilate to Muscarinic acetylcholine receptor M1 in rat cerebral cortical membranes at 100 uM concentration; assay type: cell membranes, Membrane
Procedure, shortened: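 Rat cortical membranes with 0.2 nM [3H]quinuclidinyl benzilate in HEPES pH 7.4 with 10 mM MgCl2 and 100 mM NaCl, 30 min at 37 °C, triplicate. Atropine 1 µM defined nonspecific binding. Percent inhibition was read at 100 µM test agent; mean ± SEM, n = 4.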

[14] = molecular target: Muscarinic acetylcholine receptor M4 (Homo sapiens) (UniProt P08173); test: Inhibitory activity against [3H]-cyclic AMP accumulation in CHO transfected cells mediated by Muscarinic acetylcholine receptor M4
[15] = molecular target: Muscarinic acetylcholine receptor M2 (Homo sapiens) (UniProt P08172); test: Inhibition of binding of 0.1 nM [3H]quinuclidinyl benzilate to Muscarinic acetylcholine receptor M2 in membranes of transfected CHO cells in the absence of GTP
[16] = molecular target: T7, Muscarinic acetylcholine receptor M4 (Homo sapiens, UniProt P08173); test: Inhibition of binding of [3H]quinuclidinyl benzilate to muscarinic receptors in membranes of CHO cells transfected with Muscarinic acetylcholine receptor M4; assay type: cell membranes
T7 sequence (P08173 whole entry): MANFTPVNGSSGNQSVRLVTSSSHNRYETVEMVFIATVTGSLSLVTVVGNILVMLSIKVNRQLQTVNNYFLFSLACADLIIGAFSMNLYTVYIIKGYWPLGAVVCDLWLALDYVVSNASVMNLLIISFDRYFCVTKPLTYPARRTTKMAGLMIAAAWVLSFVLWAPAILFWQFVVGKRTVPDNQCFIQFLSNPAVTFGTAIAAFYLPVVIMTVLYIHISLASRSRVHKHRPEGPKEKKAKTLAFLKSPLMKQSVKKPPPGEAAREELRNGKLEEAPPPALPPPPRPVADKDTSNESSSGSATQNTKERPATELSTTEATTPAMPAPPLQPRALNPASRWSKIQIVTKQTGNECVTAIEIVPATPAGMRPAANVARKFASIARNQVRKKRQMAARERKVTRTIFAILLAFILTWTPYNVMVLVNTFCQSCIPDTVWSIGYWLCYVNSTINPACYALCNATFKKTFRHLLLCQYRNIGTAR

[17] = molecular target: T8, Muscarinic acetylcholine receptor M2 (Homo sapiens, UniProt P08172); test: Inhibitory activity against [3H]quinuclidinyl Benzilate binding to Muscarinic acetylcholine receptor M2 in the absence of GTP
T8 sequence (P08172 whole entry): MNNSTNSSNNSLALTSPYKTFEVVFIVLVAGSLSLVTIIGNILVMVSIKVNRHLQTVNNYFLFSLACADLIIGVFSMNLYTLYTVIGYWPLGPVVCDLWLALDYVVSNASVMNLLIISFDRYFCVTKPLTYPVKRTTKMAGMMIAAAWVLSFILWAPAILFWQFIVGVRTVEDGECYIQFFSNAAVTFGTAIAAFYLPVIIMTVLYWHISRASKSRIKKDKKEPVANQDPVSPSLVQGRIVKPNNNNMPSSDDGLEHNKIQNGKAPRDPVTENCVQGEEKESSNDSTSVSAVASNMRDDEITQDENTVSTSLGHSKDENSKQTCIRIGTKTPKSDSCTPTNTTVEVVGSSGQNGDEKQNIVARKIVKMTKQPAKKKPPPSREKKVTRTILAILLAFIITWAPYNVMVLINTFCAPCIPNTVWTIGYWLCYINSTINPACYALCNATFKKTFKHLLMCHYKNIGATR
Procedure, shortened: (§4)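 Membranes from CHO cells expressing human M2 receptor. Competition against 0.1 nM [3H]quinuclidinyl benzilate in 25 mM sodium phosphate pH 7.4, 5 mM MgCl2, without or with 10 μM GTP; 30 min at 37 °C, triplicate. Nonspecific binding with 1 μM atropine. Filtration, scintillation counting.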

[18] = molecular target: T8, Muscarinic acetylcholine receptor M2; test: Inhibition of binding of [3H]quinuclidinyl benzilate to muscarinic receptors in membranes of CHO cells transfected with Muscarinic acetylcholine receptor M2; assay type: cell membranes
[19] = molecular target: Muscarinic acetylcholine receptor M4 (Homo sapiens) (UniProt P08173); test: Inhibition of binding of [3H]quinuclidinyl benzilate to Muscarinic acetylcholine receptor M4 in membranes of transfected CHO cells
[20] = molecular target: T4, Muscarinic acetylcholine receptor M3; test: Inhibitory activity against stimulation of [3H]inositol monophosphate accumulation in [3H]inositol-labelled CHO transfected cells mediated by Muscarinic acetylcholine receptor M3
[21] = molecular target: Muscarinic acetylcholine receptor M2 (Homo sapiens) (UniProt P08172); test: Inhibition of binding of 0.1 nM [3H]quinuclidinyl benzilate to Muscarinic acetylcholine receptor M2 in membranes of transfected CHO cells in the presence of 10 uM GTP
[22] = molecular target: Muscarinic acetylcholine receptor M2 (Homo sapiens) (UniProt P08172); test: Inhibition of binding of [3H]quinuclidinyl benzilate to Muscarinic acetylcholine receptor M2 in membranes of transfected CHO cells
[23] = molecular target: T8, Muscarinic acetylcholine receptor M2; test: Inhibitory activity against [3H]quinuclidinyl Benzilate binding to Muscarinic acetylcholine receptor M2 in the presence of GTP; procedure, shortened: as §4
[24] = molecular target: Muscarinic acetylcholine receptor M1 (Homo sapiens) (UniProt P11229); test: Inhibitory activity against stimulation of [3H]inositol monophosphate accumulation in [3H]inositol-labelled CHO transfected cells mediated by Muscarinic acetylcholine receptor M1
Target sequence in this assay (P11229 whole entry, looked up): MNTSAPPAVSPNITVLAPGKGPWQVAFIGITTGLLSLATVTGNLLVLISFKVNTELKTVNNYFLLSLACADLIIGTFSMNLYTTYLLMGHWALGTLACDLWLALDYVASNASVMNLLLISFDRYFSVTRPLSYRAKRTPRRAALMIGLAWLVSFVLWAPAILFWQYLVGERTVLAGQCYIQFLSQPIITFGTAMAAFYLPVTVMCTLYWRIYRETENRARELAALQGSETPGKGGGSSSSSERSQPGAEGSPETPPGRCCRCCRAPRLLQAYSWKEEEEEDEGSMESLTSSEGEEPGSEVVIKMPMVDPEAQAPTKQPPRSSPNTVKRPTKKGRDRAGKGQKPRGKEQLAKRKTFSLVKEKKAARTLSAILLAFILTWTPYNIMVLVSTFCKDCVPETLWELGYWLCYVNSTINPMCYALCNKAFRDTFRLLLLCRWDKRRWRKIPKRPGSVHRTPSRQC

T4 sequence (P20309 whole entry, looked up): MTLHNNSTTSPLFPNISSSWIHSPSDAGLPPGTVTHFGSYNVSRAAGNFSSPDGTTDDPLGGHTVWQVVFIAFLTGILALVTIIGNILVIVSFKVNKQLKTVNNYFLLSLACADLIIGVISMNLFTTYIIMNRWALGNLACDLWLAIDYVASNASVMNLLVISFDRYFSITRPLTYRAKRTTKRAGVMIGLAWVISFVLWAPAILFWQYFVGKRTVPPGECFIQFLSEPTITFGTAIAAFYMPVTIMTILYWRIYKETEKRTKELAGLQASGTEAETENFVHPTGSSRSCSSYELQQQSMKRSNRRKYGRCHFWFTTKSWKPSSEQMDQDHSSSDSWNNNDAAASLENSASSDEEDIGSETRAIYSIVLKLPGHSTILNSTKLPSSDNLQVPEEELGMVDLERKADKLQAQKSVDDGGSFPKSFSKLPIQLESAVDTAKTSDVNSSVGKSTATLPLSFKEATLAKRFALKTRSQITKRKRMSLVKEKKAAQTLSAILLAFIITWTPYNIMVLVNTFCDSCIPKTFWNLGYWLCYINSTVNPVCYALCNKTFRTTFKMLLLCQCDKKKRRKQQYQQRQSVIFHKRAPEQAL
T5 sequence (P09483 whole entry): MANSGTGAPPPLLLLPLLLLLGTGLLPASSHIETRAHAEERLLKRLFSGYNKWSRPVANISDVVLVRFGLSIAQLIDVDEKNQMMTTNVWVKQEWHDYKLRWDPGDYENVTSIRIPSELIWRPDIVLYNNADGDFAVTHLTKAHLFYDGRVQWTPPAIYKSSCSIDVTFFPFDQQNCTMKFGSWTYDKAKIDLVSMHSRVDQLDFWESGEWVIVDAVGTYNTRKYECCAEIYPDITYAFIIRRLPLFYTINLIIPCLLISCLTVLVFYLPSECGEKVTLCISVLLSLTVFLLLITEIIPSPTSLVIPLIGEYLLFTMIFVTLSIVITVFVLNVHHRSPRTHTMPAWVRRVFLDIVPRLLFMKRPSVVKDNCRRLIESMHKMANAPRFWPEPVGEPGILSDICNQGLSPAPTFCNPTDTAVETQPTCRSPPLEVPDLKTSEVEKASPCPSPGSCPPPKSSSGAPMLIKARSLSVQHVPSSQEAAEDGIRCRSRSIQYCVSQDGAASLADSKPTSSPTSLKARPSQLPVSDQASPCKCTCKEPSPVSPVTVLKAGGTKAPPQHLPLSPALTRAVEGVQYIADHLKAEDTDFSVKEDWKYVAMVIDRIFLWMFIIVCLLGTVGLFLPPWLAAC
T5 sequence (P12390 whole entry): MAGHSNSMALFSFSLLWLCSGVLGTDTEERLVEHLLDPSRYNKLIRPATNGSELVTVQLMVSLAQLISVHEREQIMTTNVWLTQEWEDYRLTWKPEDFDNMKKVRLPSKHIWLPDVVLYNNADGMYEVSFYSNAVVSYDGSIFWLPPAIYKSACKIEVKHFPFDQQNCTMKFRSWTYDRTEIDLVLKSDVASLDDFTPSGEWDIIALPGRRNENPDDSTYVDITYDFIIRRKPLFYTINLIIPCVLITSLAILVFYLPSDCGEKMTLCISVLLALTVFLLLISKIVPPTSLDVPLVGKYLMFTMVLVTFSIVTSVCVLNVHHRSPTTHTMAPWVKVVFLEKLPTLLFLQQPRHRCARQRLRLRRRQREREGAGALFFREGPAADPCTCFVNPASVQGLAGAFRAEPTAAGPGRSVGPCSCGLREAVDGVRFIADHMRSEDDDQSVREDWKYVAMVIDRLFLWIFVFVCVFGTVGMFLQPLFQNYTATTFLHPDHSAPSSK
Sequence of Muscarinic acetylcholine receptor M3 (Rattus norvegicus) (P08483 whole entry, looked up): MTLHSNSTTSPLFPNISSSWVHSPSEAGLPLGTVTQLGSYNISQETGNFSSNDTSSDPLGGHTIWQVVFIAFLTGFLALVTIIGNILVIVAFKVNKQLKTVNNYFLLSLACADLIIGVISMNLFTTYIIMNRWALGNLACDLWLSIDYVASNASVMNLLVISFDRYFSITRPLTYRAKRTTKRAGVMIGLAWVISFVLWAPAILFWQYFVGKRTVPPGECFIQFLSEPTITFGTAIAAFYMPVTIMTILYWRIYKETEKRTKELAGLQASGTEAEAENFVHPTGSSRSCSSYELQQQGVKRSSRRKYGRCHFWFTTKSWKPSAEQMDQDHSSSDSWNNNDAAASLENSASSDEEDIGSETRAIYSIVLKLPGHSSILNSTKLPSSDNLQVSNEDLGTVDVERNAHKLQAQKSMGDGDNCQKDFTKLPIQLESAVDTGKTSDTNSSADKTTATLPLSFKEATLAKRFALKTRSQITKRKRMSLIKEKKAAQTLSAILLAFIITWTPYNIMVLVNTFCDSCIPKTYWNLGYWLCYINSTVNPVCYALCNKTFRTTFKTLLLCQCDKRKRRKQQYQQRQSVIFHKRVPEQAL

**Q.** How did the inhibition [1] turn out when `COC(=O)C1CC2NC1CCC21SCCS1` (centres undefined) was run?
**A.** 36%

**Q.** And the inhibition [2]?
**A.** 36%

**Q.** What about the inhibition [3] of the same compound?
**A.** 3%

**Q.** Which inhibition [1] does the source give for `CC(=O)OC1CC2CC(=O)CC1N2C` (centres undefined) here?
**A.** 5%

**Q.** What about the inhibition [2] of the same compound?
**A.** 5%

**Q.** And the inhibition [3]?
**A.** 0%

**Q.** Which inhibition [4] does the source give for `COC(=O)C1C(O)CC2CCC1N2C` (centres undefined) here?
**A.** 13%

**Q.** What about the inhibition [5] of the same compound?
**A.** 19%

**Q.** And the inhibition [6]?
**A.** 28%

**Q.** And the inhibition [1]?
**A.** 11%

**Q.** And the inhibition [2]?
**A.** 11%

**Q.** And the inhibition [3]?
**A.** 27%

**Q.** With `CC(=O)O[C@@H]1CCC2CCC1N2` (some centres undefined) as the compound, how does the Ki [7] read?
**A.** 24000 nM

**Q.** And the Ki [8]?
**A.** 24000 nM

**Q.** For `C[N+](C)(C)CCOC(N)=O`, which inhibition [9] is on record?
**A.** 16%

**Q.** `CC(=O)O[C@H]1CCC2NC1C[C@@H]2S(=O)(=O)c1ccccc1` (some centres undefined) was tested. Which inhibition [1] did it give?
**A.** 16%

**Q.** And the inhibition [2]?
**A.** 16%

**Q.** And the inhibition [3]?
**A.** 0%

**Q.** Which results are given for `CC(=O)O[C@@H]1CCC2NC1C[C@@H]2S(=O)(=O)c1ccccc1` (some centres undefined)?
**A.** inhibition [1]: 10%; inhibition [2]: 10%; inhibition [3]: 6%

**Q.** For `COC(=O)C1=CCC2CCC1N2C` (centres undefined), which Ki [10] is on record?
**A.** 25000 nM

**Q.** What about the inhibition [11] of the same compound?
**A.** 28%

**Q.** And the inhibition [6]?
**A.** 28%

**Q.** And the inhibition [12]?
**A.** 26%

**Q.** And the Ki [13]?
**A.** 25000 nM

**Q.** `CC(=O)OC(C)C[N+](C)(C)C` (centres undefined) [METHACHOLINE] was tested. Which IC50 [14] did it give?
**A.** 700 nM

**Q.** What about the inhibition [4] of the same compound?
**A.** 8%

**Q.** And the inhibition [5]?
**A.** 34%

**Q.** And the IC50 [15]?
**A.** 380 nM

**Q.** And the Ki [16]?
**A.** 1600 nM

**Q.** And the IC50 [17]?
**A.** 380 nM

**Q.** What about the Ki [18] of the same compound?
**A.** 59 nM

**Q.** What about the Ki [19] of the same compound?
**A.** 1600 nM

**Q.** And the EC50 [20]?
**A.** 120 nM

**Q.** And the IC50 [21]?
**A.** 5200 nM

**Q.** And the Ki [22]?
**A.** 59 nM

**Q.** And the IC50 [23]?
**A.** 5200 nM

**Q.** And the EC50 [24]?
**A.** 400 nM
